Here are results for one compound from ChEMBL document CHEMBL4354843, “Structure-Based Design of a Potent and Selective Covalent Inhibitor for SRC Kinase That Targets a P-Loop Cysteine” (J Med Chem, 2020).

For assay [1], the target named is Tyrosine-protein kinase Mer (Homo sapiens) (UniProt Q12866). Briefly: Binding affinity to wild-type human partial length MERTK (R557 to L884 residues) expressed in bacterial expression system assessed as residual binding level at 1 uM by Kinomescan method relative to control.
The target in assay [2] is Serine/threonine-protein kinase Sgk2 (Homo sapiens) (UniProt Q9HBY8). Briefly: Binding affinity to wild-type human partial length SGK2 (L54 to C427 residues) expressed in mammalian expression system assessed as residual binding level at 1 uM by Kinomescan method relative to control.
Assay [3] addresses SNF-related serine/threonine-protein kinase (Homo sapiens) (UniProt Q9NRH2). Briefly: Binding affinity to wild-type human partial length SNRK (M1 to E339 residues) expressed in mammalian expression system assessed as residual binding level at 1 uM by Kinomescan method relative to control.
For assay [4], the target named is Serine/threonine-protein kinase 3 (Homo sapiens) (UniProt Q13188). The assay is described as follows: Binding affinity to wild-type human partial length MST2 (D17 to E318 residues) expressed in bacterial expression system assessed as residual binding level at 1 uM by Kinomescan method relative to control.
The target of assay [5] is Receptor-type tyrosine-protein kinase FLT3 (Homo sapiens) (UniProt P36888). The assay is described as follows: Binding affinity to wild-type human partial length autoinhibited FLT3 (H564 to Y969 residues) expressed in mammalian expression system assessed as residual binding level at 1 uM by Kinomescan method relative to control.
Assay [6] deals with Ephrin type-A receptor 7 (Homo sapiens) (UniProt Q15375). Briefly: Binding affinity to wild-type human partial length EPHA7 (Y608 to S912 residues) expressed in bacterial expression system assessed as residual binding level at 1 uM by Kinomescan method relative to control.
In assay [7] the target is Serine/threonine-protein kinase D3 (Homo sapiens) (UniProt O94806). Briefly: Binding affinity to wild-type human partial length PRKD3 (S543 to E863 residues) expressed in bacterial expression system assessed as residual binding level at 1 uM by Kinomescan method relative to control. The essentials: (§1)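 Active-site-directed competition binding panel of 468 kinases (KinomeScan), compound at 1 μM. The read-out is kinase remaining bound, given as a percentage of the DMSO control. […]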

The target of assay [8] is Tyrosine-protein kinase Srms (Homo sapiens) (UniProt Q9H3Y6). The assay is described as follows: Binding affinity to wild-type human partial length SRMS (L208 to P488 residues) expressed in mammalian expression system assessed as residual binding level at 1 uM by Kinomescan method relative to control.
The target in assay [9] is Ribosomal protein S6 kinase alpha-6 (Homo sapiens) (UniProt Q9UK32). The assay is described as follows: Binding affinity to wild-type human partial length N- terminal RSK4 kinase domain 1 (M1 to E397 residues) expressed in mammalian expression system assessed as residual binding level at 1 uM by Kinomescan method relative to control. The gist of the method: as §1
Assay [10] deals with Receptor-interacting serine/threonine-protein kinase 1 (Homo sapiens) (UniProt Q13546). Briefly: Binding affinity to wild-type human partial length RIPK1 (M1 to K305 residues) expressed in bacterial expression system assessed as residual binding level at 1 uM by Kinomescan method relative to control.
Assay [11] deals with SRSF protein kinase 1 (Homo sapiens) (UniProt Q96SB4). The assay is described as follows: Binding affinity to wild-type human full length SRPK1 (M1 to S655 residues) expressed in bacterial expression system assessed as residual binding level at 1 uM by Kinomescan method relative to control. The essentials:
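Active site-directed binding assay (KinomeScan) run across a 468-kinase panel, with the test compound at 1 μM. The read-out is the remaining kinase signal in the presence of compound, expressed as a percentage of the DMSO control. Scores above 35% were taken as weak binding and were not reported.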

The target of assay [12] is Activated CDC42 kinase 1 (Homo sapiens) (UniProt Q07912). Briefly: Binding affinity to wild-type human partial length TNK2 (S159 to D474 residues) expressed in bacterial expression system assessed as residual binding level at 1 uM by Kinomescan method relative to control. The essentials: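 Active site-directed competition binding panel (KinomeScan, 468 kinases). Test compound at 1 μM. Read-out is kinase binding remaining versus DMSO control, expressed as percent of control. Scores above 35% are treated as weak binding.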

The target in assay [13] is Mitogen-activated protein kinase kinase kinase kinase 2 (Homo sapiens) (UniProt Q12851). Briefly: Binding affinity to wild-type human partial length MAP4K2 (M1 to G318 residues) expressed in mammalian expression system assessed as residual binding level at 1 uM by Kinomescan method relative to control.
Assay [14] has as its target RAC-gamma serine/threonine-protein kinase (Homo sapiens) (UniProt Q9Y243). The assay is described as follows: Binding affinity to wild-type human partial length AKT3 expressed in bacterial expression system assessed as residual binding level at 1 uM by Kinomescan method relative to control.
Assay [15] addresses Tyrosine-protein kinase ITK/TSK (Homo sapiens) (UniProt Q08881). The assay is described as follows: Binding affinity to wild-type human partial length ITK (R335 to L620 residues) expressed in bacterial expression system assessed as residual binding level at 1 uM by Kinomescan method relative to control.
Assay [16] has as its system Tyrosine-protein kinase ABL1 (Homo sapiens), P00519 [M351T]. Briefly: Binding affinity to human phosphorylated ABL1 M351T mutant (S229 to K512 residues) expressed in mammalian expression system assessed as residual binding level at 1 uM by Kinomescan method relative to control. The essentials:
(§2)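 Active-site-directed KinomeScan competition binding panel covering 468 kinases, compound tested at 1 μM. Each readout is the kinase signal remaining with compound, expressed as a percentage of the DMSO control. […]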

The test system of assay [17] is Phosphatidylinositol 4,5-bisphosphate 3-kinase catalytic subunit alpha isoform (Homo sapiens), P42336 [M1043I]. The assay is described as follows: Binding affinity to human partial length PIK3CA M1043I mutant (R108 to N1068 residues) expressed in mammalian expression system assessed as residual binding level at 1 uM by Kinomescan method relative to control. The essentials: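 KinomeScan active site-directed competition binding panel (468 kinases), compound tested at 1 μM. Result expressed as remaining kinase signal versus DMSO control (percent of control).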

Assay [18] concerns the target Mitogen-activated protein kinase kinase kinase 3 (Homo sapiens) (UniProt Q99759). Briefly: Binding affinity to wild-type human partial length MAP3K3 (E320 to Y626 residues) expressed in mammalian expression system assessed as residual binding level at 1 uM by Kinomescan method relative to control.
The target of assay [19] is Megakaryocyte-associated tyrosine-protein kinase (Homo sapiens) (UniProt P42679). The assay is described as follows: Binding affinity to wild-type human full length CTK (M43 to P508 residues) expressed in mammalian expression system assessed as residual binding level at 1 uM by Kinomescan method relative to control. The gist of the method: as §2
For assay [20], the target named is Serine/threonine-protein kinase PAK 6 (Homo sapiens) (UniProt Q9NQU5). The assay is described as follows: Binding affinity to wild-type human partial length PAK6 (N298 to C681 residues) expressed in bacterial expression system assessed as residual binding level at 1 uM by Kinomescan method relative to control. The essentials: as §1
Assay [21] deals with Angiopoietin-1 receptor (Homo sapiens) (UniProt Q02763). The assay is described as follows: Binding affinity to wild-type human partial length TIE2 (N804 to T1112 residues) expressed in bacterial expression system assessed as residual binding level at 1 uM by Kinomescan method relative to control.

Chain of Tyrosine-protein kinase ITK/TSK (Homo sapiens) (Q08881 whole entry, the tested form may be a part): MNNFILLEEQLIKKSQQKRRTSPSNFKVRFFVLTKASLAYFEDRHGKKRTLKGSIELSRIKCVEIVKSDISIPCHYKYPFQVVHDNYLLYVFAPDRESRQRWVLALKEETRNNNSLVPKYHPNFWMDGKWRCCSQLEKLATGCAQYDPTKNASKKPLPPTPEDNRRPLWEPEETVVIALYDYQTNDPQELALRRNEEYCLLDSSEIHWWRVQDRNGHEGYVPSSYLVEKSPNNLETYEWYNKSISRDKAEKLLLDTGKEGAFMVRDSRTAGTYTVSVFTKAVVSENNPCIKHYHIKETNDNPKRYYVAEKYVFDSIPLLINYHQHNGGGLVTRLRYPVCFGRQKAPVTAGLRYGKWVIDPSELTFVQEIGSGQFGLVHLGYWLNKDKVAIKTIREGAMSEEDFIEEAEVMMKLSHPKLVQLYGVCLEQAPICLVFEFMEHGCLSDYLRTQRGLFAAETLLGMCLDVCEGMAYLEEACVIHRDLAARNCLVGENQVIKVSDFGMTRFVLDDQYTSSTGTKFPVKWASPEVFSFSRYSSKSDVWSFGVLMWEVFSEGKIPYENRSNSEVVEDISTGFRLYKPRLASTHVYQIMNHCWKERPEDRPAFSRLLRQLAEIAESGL
Chain of Serine/threonine-protein kinase 3 (Homo sapiens) (Q13188 whole entry, the tested form may be a part): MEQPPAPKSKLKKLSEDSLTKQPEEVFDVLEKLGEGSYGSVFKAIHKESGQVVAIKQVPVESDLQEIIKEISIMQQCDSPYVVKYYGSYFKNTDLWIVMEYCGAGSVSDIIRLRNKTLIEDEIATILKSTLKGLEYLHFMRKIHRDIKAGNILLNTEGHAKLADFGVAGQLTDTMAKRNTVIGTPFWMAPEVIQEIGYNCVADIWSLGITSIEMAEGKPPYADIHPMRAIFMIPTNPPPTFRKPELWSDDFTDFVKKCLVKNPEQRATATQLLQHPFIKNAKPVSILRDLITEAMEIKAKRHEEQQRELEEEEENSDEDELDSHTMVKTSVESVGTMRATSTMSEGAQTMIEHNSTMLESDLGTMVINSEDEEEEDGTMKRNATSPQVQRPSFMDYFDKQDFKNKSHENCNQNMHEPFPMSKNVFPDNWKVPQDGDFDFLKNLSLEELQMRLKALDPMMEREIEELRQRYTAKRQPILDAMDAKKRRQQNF
Chain of SNF-related serine/threonine-protein kinase (Homo sapiens) (Q9NRH2 whole entry, the tested form may be a part): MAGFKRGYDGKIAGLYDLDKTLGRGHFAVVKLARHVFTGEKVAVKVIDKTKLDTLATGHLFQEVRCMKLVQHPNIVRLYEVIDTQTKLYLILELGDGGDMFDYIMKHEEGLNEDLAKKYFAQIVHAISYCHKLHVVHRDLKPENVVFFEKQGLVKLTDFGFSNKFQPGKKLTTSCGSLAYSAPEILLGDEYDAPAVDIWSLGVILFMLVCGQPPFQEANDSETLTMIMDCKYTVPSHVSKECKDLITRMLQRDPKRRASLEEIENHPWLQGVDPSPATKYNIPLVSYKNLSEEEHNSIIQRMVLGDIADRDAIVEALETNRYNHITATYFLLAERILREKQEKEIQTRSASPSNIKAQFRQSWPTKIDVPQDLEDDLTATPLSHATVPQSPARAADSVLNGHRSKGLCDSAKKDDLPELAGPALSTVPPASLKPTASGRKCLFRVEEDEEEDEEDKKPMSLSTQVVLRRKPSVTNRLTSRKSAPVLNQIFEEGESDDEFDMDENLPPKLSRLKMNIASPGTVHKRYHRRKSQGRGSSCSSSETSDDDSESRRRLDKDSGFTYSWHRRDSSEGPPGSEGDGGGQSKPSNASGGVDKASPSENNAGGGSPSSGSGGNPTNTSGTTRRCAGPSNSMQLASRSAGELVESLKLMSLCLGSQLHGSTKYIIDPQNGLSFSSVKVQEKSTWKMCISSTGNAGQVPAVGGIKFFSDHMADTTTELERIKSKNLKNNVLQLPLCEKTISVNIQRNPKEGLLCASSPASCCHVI
Chain of Receptor-interacting serine/threonine-protein kinase 1 (Homo sapiens) (Q13546 whole entry, the tested form may be a part): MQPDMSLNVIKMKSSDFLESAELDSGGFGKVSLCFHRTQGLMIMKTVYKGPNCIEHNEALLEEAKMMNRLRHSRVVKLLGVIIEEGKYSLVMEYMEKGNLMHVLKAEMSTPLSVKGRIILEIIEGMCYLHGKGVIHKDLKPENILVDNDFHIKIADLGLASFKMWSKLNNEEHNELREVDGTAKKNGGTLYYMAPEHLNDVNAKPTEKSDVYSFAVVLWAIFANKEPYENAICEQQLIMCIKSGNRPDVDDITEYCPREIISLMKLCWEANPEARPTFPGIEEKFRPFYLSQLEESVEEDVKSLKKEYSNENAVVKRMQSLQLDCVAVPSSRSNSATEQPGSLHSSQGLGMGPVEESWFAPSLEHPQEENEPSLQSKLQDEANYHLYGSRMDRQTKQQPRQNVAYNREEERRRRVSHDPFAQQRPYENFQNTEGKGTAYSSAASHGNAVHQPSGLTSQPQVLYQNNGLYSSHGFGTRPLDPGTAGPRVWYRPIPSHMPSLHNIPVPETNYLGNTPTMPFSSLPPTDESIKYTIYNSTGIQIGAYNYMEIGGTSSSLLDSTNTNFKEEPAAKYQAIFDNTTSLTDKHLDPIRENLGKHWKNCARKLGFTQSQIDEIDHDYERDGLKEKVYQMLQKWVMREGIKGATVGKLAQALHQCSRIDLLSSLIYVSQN
Chain of Tyrosine-protein kinase Srms (Homo sapiens) (Q9H3Y6 whole entry, the tested form may be a part): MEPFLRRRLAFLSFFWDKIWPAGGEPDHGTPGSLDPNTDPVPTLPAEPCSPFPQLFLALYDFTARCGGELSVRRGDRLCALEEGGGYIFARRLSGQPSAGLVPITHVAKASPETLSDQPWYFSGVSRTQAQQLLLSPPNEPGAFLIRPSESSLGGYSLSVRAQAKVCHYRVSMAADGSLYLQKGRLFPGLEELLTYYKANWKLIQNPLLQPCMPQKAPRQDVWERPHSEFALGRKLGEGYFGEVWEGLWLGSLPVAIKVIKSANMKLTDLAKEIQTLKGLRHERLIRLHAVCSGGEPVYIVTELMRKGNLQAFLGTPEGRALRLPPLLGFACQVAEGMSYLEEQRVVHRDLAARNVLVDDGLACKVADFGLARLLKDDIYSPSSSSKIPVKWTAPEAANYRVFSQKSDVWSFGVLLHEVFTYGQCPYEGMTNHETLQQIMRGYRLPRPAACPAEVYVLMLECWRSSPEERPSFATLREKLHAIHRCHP
Chain of Serine/threonine-protein kinase PAK 6 (Homo sapiens) (Q9NQU5 whole entry, looked up, the tested form may be a part): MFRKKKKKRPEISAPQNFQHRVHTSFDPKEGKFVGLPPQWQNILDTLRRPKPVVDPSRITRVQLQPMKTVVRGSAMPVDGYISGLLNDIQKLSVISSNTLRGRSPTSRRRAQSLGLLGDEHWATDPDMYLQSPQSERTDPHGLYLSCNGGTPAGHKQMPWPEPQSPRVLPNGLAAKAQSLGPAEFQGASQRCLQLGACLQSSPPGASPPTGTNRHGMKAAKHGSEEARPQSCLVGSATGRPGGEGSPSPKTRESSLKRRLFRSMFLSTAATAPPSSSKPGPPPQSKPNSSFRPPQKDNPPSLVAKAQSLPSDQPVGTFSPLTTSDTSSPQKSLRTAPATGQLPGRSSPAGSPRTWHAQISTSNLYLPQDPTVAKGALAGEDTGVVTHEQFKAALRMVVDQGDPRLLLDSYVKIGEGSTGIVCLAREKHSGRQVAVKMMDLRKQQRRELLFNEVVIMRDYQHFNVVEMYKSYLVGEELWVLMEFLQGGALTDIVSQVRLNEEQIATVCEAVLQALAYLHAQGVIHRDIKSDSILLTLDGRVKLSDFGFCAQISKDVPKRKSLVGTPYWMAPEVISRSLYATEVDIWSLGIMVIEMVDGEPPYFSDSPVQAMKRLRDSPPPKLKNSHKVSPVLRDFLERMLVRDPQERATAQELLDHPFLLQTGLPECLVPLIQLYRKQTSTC
Chain of Mitogen-activated protein kinase kinase kinase 3 (Homo sapiens) (Q99759 whole entry, the tested form may be a part): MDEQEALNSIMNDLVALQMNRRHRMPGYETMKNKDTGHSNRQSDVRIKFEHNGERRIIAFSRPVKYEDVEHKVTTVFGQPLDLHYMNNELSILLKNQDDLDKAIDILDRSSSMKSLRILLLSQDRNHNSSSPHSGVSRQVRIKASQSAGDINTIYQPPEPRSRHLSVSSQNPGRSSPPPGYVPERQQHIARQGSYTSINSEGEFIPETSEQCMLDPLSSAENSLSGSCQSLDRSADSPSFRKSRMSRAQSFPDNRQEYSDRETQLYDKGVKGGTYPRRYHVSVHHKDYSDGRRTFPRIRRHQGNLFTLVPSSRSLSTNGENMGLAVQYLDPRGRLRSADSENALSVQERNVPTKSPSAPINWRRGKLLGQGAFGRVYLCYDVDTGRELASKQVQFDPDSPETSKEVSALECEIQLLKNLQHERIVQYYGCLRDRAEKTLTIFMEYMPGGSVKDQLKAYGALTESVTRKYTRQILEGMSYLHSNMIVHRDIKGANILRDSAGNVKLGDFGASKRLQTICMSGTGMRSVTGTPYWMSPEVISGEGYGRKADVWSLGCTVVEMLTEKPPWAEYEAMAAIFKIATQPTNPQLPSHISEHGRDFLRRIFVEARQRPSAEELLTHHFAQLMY
Chain of SRSF protein kinase 1 (Homo sapiens) (Q96SB4 whole entry, the tested form may be a part): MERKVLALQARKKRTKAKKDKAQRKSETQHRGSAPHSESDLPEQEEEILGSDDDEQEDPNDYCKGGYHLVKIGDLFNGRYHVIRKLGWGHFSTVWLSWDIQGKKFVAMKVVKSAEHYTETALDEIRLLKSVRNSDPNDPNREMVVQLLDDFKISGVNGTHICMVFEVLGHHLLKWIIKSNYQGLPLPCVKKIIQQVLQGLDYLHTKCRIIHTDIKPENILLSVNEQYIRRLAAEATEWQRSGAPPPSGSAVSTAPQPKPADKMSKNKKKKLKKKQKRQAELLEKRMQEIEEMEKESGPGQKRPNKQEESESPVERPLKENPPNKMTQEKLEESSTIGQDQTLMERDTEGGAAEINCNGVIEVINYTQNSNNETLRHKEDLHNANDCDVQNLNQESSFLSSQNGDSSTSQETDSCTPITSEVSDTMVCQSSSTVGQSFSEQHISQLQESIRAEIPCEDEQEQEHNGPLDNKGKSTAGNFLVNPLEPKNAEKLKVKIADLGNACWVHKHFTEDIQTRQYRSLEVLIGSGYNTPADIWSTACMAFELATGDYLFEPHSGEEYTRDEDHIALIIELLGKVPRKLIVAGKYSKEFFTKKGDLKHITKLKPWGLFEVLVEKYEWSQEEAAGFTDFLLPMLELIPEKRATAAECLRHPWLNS

As to `C=CC(=O)Nc1ccccc1Nc1nc(Nc2ccc(N3CCN(C)CC3)cc2)ncc1C(=O)Nc1c(C)cccc1Cl`, the Activity in [1] came out at 95%; in assay [2], 100%; in assay [3], 100%; in assay [4], 100%; in assay [5], 100%; in assay [6], 100%. Also, the Activity in assay [7] came to 99%; in assay [8], 87%; in assay [9], 77%; in assay [10], 100%; in [11] it was 100%; in assay [12], 81%. Besides, the Activity in assay [13] was found to be 100%; in [14], 100%; in [15], 100%; in [16] it was 0.8%; in [17], 100%; in assay [18], 100%. Besides, the Activity in assay [19] came to 100%; in [20] it was 81%; in [21] it was 100%.
